# Data taken from paper PMC2893247 (Journal of natural products, 2008).
# “Also recorded” adds a separate entry of the source.
# Legend:
# HIF-1 [1] = assay: T47D cell-based reporter assay for HIF-1 activity; parameters: species or system human
# Outline: (§1)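 PC-3 or T47D cells in DMEM/F12 with 10% FCS were transiently transfected with the HIF-1 reporter pHRE3-TK-luc. HIF-1 was induced by hypoxia (1% O2) or 10 μM 1,10-phenanthroline with test compound present. % inhibition = (1 − treated/induced luminescence) × 100. IC50 from concentration-response data, one experiment in triplicate. Potency given as fold change in IC50 relative to a reference analogue.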
# HIF-1 [2] = assay: PC-3 cell-based reporter assay for HIF-1 activity; parameters: species or system human
# Outline: as §1
# pGL3-Control construct = assay: Luciferase expression from control construct pGL3-Control in T47D cells; type: cell-based, human; details: for IC50: Homo sapiens, T47D, read-out: IC50 on luciferase expression from pGL3-control
# Outline: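 T47D cells in DMEM/F12 with 10% FCS were transiently transfected with the constitutive pGL3-Control luciferase construct. Cells were treated with test compound and exposed to hypoxia (1% O2). Luciferase read-out as % inhibition = (1 − treated/induced light output) × 100. IC50 taken from concentration-response data, one experiment in triplicate.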
# [3] = test system: NADH-ubiquinone oxidoreductase (complex I); assay: Respiration of digitonin-permeabilized T47D cells, complex I substrates; type: cell-based, human; details: malate and pyruvate
# PC-3 cells = assay: Cell proliferation/viability assay, PC-3; type: cell-based, human; details: normoxic or hypoxic conditions, data not shown
# Outline: (§2)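 Cells kept in DMEM/F12 with 10% FCS and antibiotics at 37°C. Plated at 30,000 cells/well and left overnight, then given test compound in serum-free medium. After 30 min, incubated 48 h under normoxia (5% CO2/95% air) or hypoxia (1% O2/5% CO2/94% N2). Viability read by neutral red or by sulforhodamine B (TCA fix, 0.4% dye, Tris extraction, A490 minus A690). Reported as % inhibition versus control.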
# HIF-1α protein = assay: Western blot for nuclear HIF-1α protein in T47D cells; type: cell-based, human; details: T47D nuclear extract; for effect on induction of HIF-1α protein by hypoxia: 4 h hypoxia (1% O2)
# Outline: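 T47D cells plated at 10 × 10^6 per 100 mm dish for 16 h. Test compound given 30 min at 37°C, then 10 μM 1,10-phenanthroline or 1% O2 for 4 h. Nuclear extracts (60 μg protein) run on 8% SDS-PAGE and blotted to nitrocellulose. Probed with anti-HIF-1α monoclonal antibody (1:500, 1 h, RT), then HRP anti-mouse (1:30,000, 40 min), with chemiluminescent detection.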
# VEGF = assay: ELISA assay for secreted VEGF protein in T47D cells; type: cell-based, human; details: 16 h; for effect on hypoxic induction of secreted VEGF protein: hypoxia (1% O2)
# Outline: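 T47D cells plated at 356,000/well and incubated overnight at 37°C. Test compound added in serum-free DMEM/F12. After 30 min in air, treatment continued 16 h under 1% O2/5% CO2/94% N2 or with 10 μM 1,10-phenanthroline. Secreted VEGF in conditioned medium measured by ELISA and normalised to total lysate protein (BCA assay).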
# MDA-MB-231 cells = assay: Cell proliferation/viability assay, MDA-MB-231; type: cell-based, human; details: normoxic or hypoxic conditions, data not shown
# Outline: as §2
smiles,measurement,setting,value
"COC(=O)[C@]12CCCC(C)(C)[C@@H]1CC[C@@]1(C)[C@@H]3CC=C(C(C)=O)[C@H](C=O)[C@@]3(C)C(=O)C[C@@H]12 [Compound 8, 24-methyl-12,24,25-trioxoscalar-16-en-22-oate]",reduction in potency of HIF-1 inhibition in comparison to 7,HIF-1 [1],5 to 7 fold
same,reduction in potency of HIF-1 inhibition in comparison to 7,HIF-1 [2],11 to 15 fold
same,IC50,pGL3-Control construct,23 µM
"CC(=O)C1=CC[C@H]2[C@]3(C)CC[C@H]4C(C)(C)CCC[C@]4(CO)[C@H]3CC(=O)[C@]2(C)[C@H]1C=O [Compound 9, 22-hydroxy-24-methyl-12,24-dioxoscalar-16-en-25-al]",IC50,pGL3-Control construct,2.6 µM
"C=C(C)[C@H]1Cc2c(ccc3c2O[C@@H]2COc4cc(OC)c(OC)cc4[C@@H]2C3=O)O1 [rotenone, reference compound]",effect on complex I-mediated mitochondrial respiration,[3],inhibited
"CC(=O)C1=CC[C@H]2[C@]3(C)CC[C@H]4C(C)(C)CCC[C@]4(CO)[C@H]3C[C@H](O)[C@]2(C)[C@H]1C=O [Compound 7, 22-Hydroxy-24-methyl-12α-hydroxy-24-oxoscalar-16-en-25-al]",effect on luciferase expression from control construct pGL3-Control,"pGL3-Control construct; Figure 1B, 1D",suppressed luciferase expression
"C/C(=C\CCc1ccoc1)CC/C=C(\C)CCCC1=CC(=O)OC1 [Compound 6, furospongolide]",effect on cell proliferation/viability,PC-3 cells,Neither 6 nor the 6/6a mixture affected
same,selectivity towards HIF-1 inhibition relative to suppression of hypoxic T47D cell proliferation/viability,HIF-1 [1],more than 10 fold
same,effect on complex I-mediated mitochondrial respiration,[3],selectively inhibits mitochondrial complex I-mediated respiration; also recorded: disrupting complex I
same,"effect on induction of HIF-1α protein by 1,10-phenanthroline","HIF-1α protein; 4 h 1,10-phenanthroline 10 μM",only weakly inhibited
same,effect on induction of HIF-1α protein by hypoxia,HIF-1α protein,blocked the induction of HIF-1α protein by hypoxia; also recorded: blocks the induction of nuclear HIF-1 α protein accumulation
same,effect on induction of HIF-1α protein by hypoxia,HIF-1α protein; listed as Furospongolide,inhibiting the hypoxic induction of HIF-1α protein
same,"effect on increase in secreted VEGF protein level caused by 1,10-phenanthroline","VEGF; 30 μM, 1,10-phenanthroline (10 μM)",did not affect
same,effect on hypoxic induction of secreted VEGF protein,VEGF,decreased hypoxic induction of secreted VEGF proteins in a concentration-dependent manner; also recorded: inhibits hypoxic induction of HIF-1 target VEGF protein
same,effect on hypoxic induction of secreted VEGF protein,VEGF; listed as Furospongolide,blocked the induction
same,effect on cell proliferation/viability,MDA-MB-231 cells,Neither 6 nor the 6/6a mixture affected
